The subject of series [1] is Pseudomonas aeruginosa. Nature of the series: Antibacterial activity against Pseudomonas aeruginosa assessed as growth inhibition at 500 uM after 2 hrs by GFP reporter gene assay. Particulars: in vivo. Format: organism-based. In general terms: A reporter such as luciferase makes a cellular process visible.
Series [2] in a line: Inhibition of quorum sensing system in Pseudomonas aeruginosa PAO1 MH602 harboring lasB promoter fused with GFP-ASV assessed as reduction in GFP-ASV reporter protein expression measured every 30 mins. The method, boiled down: (§1)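 P. aeruginosa PAO1 carrying a PlasB::gfp(ASV) fusion plasmid, which makes its own AHL signals, incubated with compounds at 88.8, 29.6, 9.9, 3.3 or 1.0 μM. GFP fluorescence (RFU) read every half hour. Percent QS inhibition is the percent RFU difference between sample and untreated control, taken at the time point when control fluorescence peaks.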

The subject of series [3] is Pseudomonas aeruginosa. Nature of the series: Antibacterial activity against Pseudomonas aeruginosa PAO1 assessed as growth inhibition at 150 uM after 6 hrs. Format: organism-based. Particulars: in vivo.
Series [4] can be described thus: Induction of nitric oxide release in PBS buffer supplemented with L-cysteine, xanthine, xanthine oxidase assessed as nitrite release at 250 to 500 uM after 1 hr by Griess assay. The class given is physicochemical. The method, boiled down:
(§2)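 Total NO release was quantified as nitrite with Griess reagent, which detects nitrite at ≥1 μM. Because of that limit, compounds were added at 250 μM and 500 μM.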

Series [5] in a line: Inhibition of quorum sensing system in Pseudomonas aeruginosa PAO1 MH602 harboring lasB promoter fused with GFP-ASV assessed as reduction in GFP-ASV reporter protein expression at 266 uM measured every 30 mins relative to control.
A short description of series [6]: Inhibition of quorum sensing system in Pseudomonas aeruginosa PAO1 MH602 harboring lasB promoter fused with GFP-ASV assessed as reduction in GFP-ASV reporter protein expression at 88 uM measured every 30 mins relative to control. In short, it runs like this:
as §1

Series [7] has as its system Pseudomonas aeruginosa. Nature of the series: Antibacterial activity against Pseudomonas aeruginosa PAO1 assessed as inhibition of biofilm formation at 150 uM after 6 hrs by crystal violet staining assay relative to control. The class given is functional. Particulars: for inhibition at 150 µM: PAO1, 6 h.
Series [8] is described as follows: Inhibition of quorum sensing system in Pseudomonas aeruginosa PAO1 MH602 harboring lasB promoter fused with GFP-ASV assessed as reduction in GFP-ASV reporter protein expression at 3.2 uM measured every 30 mins relative to control. In short, it runs like this:
as §1

Series [9] deals with Pseudomonas aeruginosa. Nature of the series: Induction of nitric oxide-dependent nirS gene expression in Pseudomonas aeruginosa at 500 uM incubated for 2 hrs under dark condition by GFP reporter gene assay relative to untreated control. The class given is functional.
Series [10] can be described thus: Inhibition of quorum sensing system in Pseudomonas aeruginosa PAO1 MH602 harboring lasB promoter fused with GFP-ASV assessed as reduction in GFP-ASV reporter protein expression at 29 uM measured every 30 mins relative to control. The method, boiled down:
as §1

Series [11] in a line: Inhibition of quorum sensing system in Pseudomonas aeruginosa PAO1 MH602 harboring lasB promoter fused with GFP-ASV assessed as reduction in GFP-ASV reporter protein expression at 9.8 uM measured every 30 mins relative to control. The method, boiled down:
as §1

Series [12] relates to Pseudomonas aeruginosa. Nature of the series: Antibacterial activity against Pseudomonas aeruginosa PAO1 MH602 harboring lasB promoter fused with GFP-ASV assessed as growth inhibition at 88 uM measured every 30 mins by GFP-ASV reporter gene assay. The class given is organism-based. Particulars: for Activity: pseudomonas aeruginosa, in vivo, 0.5 h, 88 µM. In short, it runs like this:
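Cell growth of the PAO1 PlasB::gfp(ASV) reporter strain tracked as OD600 every half hour during compound incubation, alongside GFP readings. Growth is compared against the untreated control.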

Series [13] can be described thus: Induction of nitric oxide release in PBS buffer supplemented with L-cysteine, xanthine, xanthine oxidase assessed as nitrite release at 500 uM after 1 hr by Griess assay. The class given is physicochemical. The method, boiled down:
as §2
On the technique in general: The Griess reaction detects nitrite, a stable product of nitric oxide.

Series [14] concerns Pseudomonas aeruginosa. Nature of the series: Antibacterial activity against Pseudomonas aeruginosa MH602 harboring lasB promoter fused with GFP-ASV assessed as growth inhibition at 266 uM measured every 30 mins by GFP-ASV reporter gene assay. The class given is organism-based. Particulars: MH602, 0.5 h, read-out: GI.
The nature of series [15]: Induction of nitric oxide release in PBS buffer supplemented with L-cysteine, xanthine, xanthine oxidase assessed as nitrite release at 250 to 500 uM after 24 hrs by Griess assay. The class given is physicochemical. In short, it runs like this:
as §2

Molecules are shown by their SMILES. Active and inactive are the calls of the source. Unless noted, no cut-off for these calls is given here.

`CCCCCC(O[N+](=O)[O-])C1=CC(=C(Br)Br)OC1=O` (stereo unspecified): the Activity result in the series with Pseudomonas aeruginosa [1] is “Non-toxic”; in the series on Pseudomonas aeruginosa [3], “Non-toxic”; in [4], 1 µM; in the series with Pseudomonas aeruginosa [12], “Non-toxic”. For the same compound, the inhibition result in series [2] is “Dose-dependent effect”; in [5] it was 73.1%; in series [6], 56.4%; in series [10], 32.5%. The inhibition at 150 µM in the series with Pseudomonas aeruginosa [7] was 70%. Moreover, the inhibition result in series [8] and in series [11] was “inactive” in each case. Moreover, in the series with Pseudomonas aeruginosa [9], the result was inactive.

With `CCCCCCCCCCCC(O[N+](=O)[O-])C1=CC(=C(Br)Br)OC1=O` (stereo unspecified), the Activity entry in the series on Pseudomonas aeruginosa [1] was “Non-toxic”; in [13] it was 17.9 µM; in the series on Pseudomonas aeruginosa [12], “Non-toxic”. The inhibition result in series [2] was “Dose-dependent effect”; in series [5], 67.3%; in series [6], 29%. In addition, the inhibition at 150 µM in the series on Pseudomonas aeruginosa [7] came to 73%. Also, the inhibition result in [8], in [10] and in series [11] was “inactive” each time. Moreover, in the series with Pseudomonas aeruginosa [9], the outcome was inactive.

For `CCCC(OC(=O)CO[N+](=O)[O-])C1=CC(=C(Br)Br)OC1=O` (stereo unspecified), the Activity result with Pseudomonas aeruginosa [1] is “Non-toxic”; in series [13] it was 29 µM; in the series on Pseudomonas aeruginosa [12], “Non-toxic”. Further, the inhibition result was “Dose-dependent effect” in [2]; 88% in series [5]; 72.9% in series [6]; 49.6% in series [10]; 23.2% in series [11]. In addition, in the series on Pseudomonas aeruginosa [7], the inhibition at 150 µM was determined as 61%. Also, the inhibition entry in series [8] is “inactive”. In addition, the “fold change (FC)” value with Pseudomonas aeruginosa [9] is recorded as 2.5.

As for `CCCC(O[N+](=O)[O-])C1=CC(=C(Br)Br)OC1=O` (stereo unspecified), the Activity entry in the series with Pseudomonas aeruginosa [1] was “Non-toxic”; with Pseudomonas aeruginosa [3], “Non-toxic”; in series [4], 1 µM; with Pseudomonas aeruginosa [12] it was “Non-toxic”. In addition, the inhibition result in [2] was “Dose-dependent effect”; in series [5], 91.1%; in series [6], 71.4%; in series [10], 39.9%; in [11], 22.4%. The inhibition at 266 µM in the series with Pseudomonas aeruginosa [14] was over 15%. Besides, the inhibition at 150 µM in the series with Pseudomonas aeruginosa [7] worked out at 70%. Besides, the inhibition result in series [8] was “inactive”. The result in the series with Pseudomonas aeruginosa [9] was inactive.

For the compound `CCCCCCCCCCCC(OC(=O)CC(=O)N1CCN(/[N+]([O-])=N/OC)CC1)C1=CC(=C(Br)Br)OC1=O` (stereo unspecified), the Activity entry in series [15] was “Not Active”; in the series with Pseudomonas aeruginosa [12], “Non-toxic”. The inhibition entry was “Dose-dependent effect” in series [2] and 40.9% in [5]. Also, the inhibition entry (in series [6]; in the series with Pseudomonas aeruginosa [7]; in [8]; in [10]; in [11]) was “inactive” throughout.

On to `CC(O[N+](=O)[O-])C1=CC(=C(Br)Br)OC1=O` (stereo unspecified), for which the Activity entry in the series on Pseudomonas aeruginosa [1] was “Toxic”. For the same compound, the inhibition entry in series [2] is “Dose-dependent effect”; in series [5], 94.3%; in series [6], 70.4%; in [10] it was 29%. For the same compound, the inhibition at 266 µM in the series on Pseudomonas aeruginosa [14] is over 15%. For the same compound, in the series with Pseudomonas aeruginosa [7], the inhibition result was “Active”. Besides, the inhibition result in series [8] and in series [11] was “inactive” in each case. The outcome in the series with Pseudomonas aeruginosa [9] was inactive. For the same compound, in the series on Pseudomonas aeruginosa [12] (Pseudomonas aeruginosa, PAO1 MH602, 0.5 h, read-out: GI), the inhibition at 88 µM was over 15%.

On to `CCCC(SC(=O)CCCO[N+](=O)[O-])C1=CC(=C(Br)Br)OC1=O` (stereo unspecified), for which the values for the Activity entry (with Pseudomonas aeruginosa [1]; in [4]; with Pseudomonas aeruginosa [12]) were “Non-toxic”, “Active” and “Non-toxic”, respectively. Further, the inhibition result in [2] was “Dose-dependent effect”; in series [5], 54.2%; in series [6], 13.8%. The inhibition entry in [8], in series [10] and in series [11] was “inactive” in each case. Further, the result in the series with Pseudomonas aeruginosa [9] was inactive.

In the case of `CCCCCCCC(O[N+](=O)[O-])C1=CC(=C(Br)Br)OC1=O` (stereo unspecified), the Activity result was “Non-toxic” in the series with Pseudomonas aeruginosa [1], “Active” in series [4] and “Non-toxic” with Pseudomonas aeruginosa [12]. In addition, the inhibition entry in series [2] was “Dose-dependent effect”; in series [5], 58.2%; in series [6], 19.2%. In addition, the inhibition entry in series [8], in series [10] and in series [11] was “inactive” in each case. Further, the result in the series with Pseudomonas aeruginosa [9] was inactive.

For the compound `CCCC(OC(=O)CO/N=[N+](\[O-])N1CCN(C(=O)OCC)CC1)C1=CC(=C(Br)Br)OC1=O` (stereo unspecified), the Activity entry in [15] is reported as “Not Active”; in the series with Pseudomonas aeruginosa [12] it was “Non-toxic”. The inhibition result was “Dose-dependent effect” in series [2]; 65.9% in series [5]; 41.5% in [6]; 22.8% in series [10]; 4% in series [11]. Moreover, the inhibition entry (in the series on Pseudomonas aeruginosa [7]; in [8]) was “inactive” throughout.

The values above are taken from ChEMBL document CHEMBL3102710, “Design, synthesis, and evaluation of fimbrolide-nitric oxide donor hybrids as antimicrobial agents” (J Med Chem, 2013).
